Laboratory results published in ChEMBL document CHEMBL1152488, “Synthesis and evaluation of pyrido[1,2-a]pyrimidines as inhibitors of nitric oxide synthases” (Eur J Med Chem, 2009).

Key:
[1] = target: Nitric oxide synthase, inducible (Homo sapiens) (UniProt P35228); experiment: Inhibition of human iNOS expressed in insect Sf9 cells assessed as residual activity at 100 uM by Griess assay relative to control
In short: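 Human iNOS made in Sf9 cells, incubated at 37 °C for 20 min in 50 mM triethanolamine pH 7.5 with 1 mM Mg2+, FAD/FMN 5 µM each, 0.5 mM NADPH, 10 µM H4B, CaM and 1 mM L-arginine. Compound 100 µM final. NADPH cleared with lactate dehydrogenase/pyruvate before Griess reaction (543 nm). Residual activity relative to 1% DMSO control; mean of 5 experiments.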

[2] = target: T1, Nitric oxide synthase 3 (Homo sapiens) (UniProt P29474); experiment: Inhibition of human eNOS assessed as residual activity at 100 uM by Griess assay relative to control
T1 sequence (whole entry): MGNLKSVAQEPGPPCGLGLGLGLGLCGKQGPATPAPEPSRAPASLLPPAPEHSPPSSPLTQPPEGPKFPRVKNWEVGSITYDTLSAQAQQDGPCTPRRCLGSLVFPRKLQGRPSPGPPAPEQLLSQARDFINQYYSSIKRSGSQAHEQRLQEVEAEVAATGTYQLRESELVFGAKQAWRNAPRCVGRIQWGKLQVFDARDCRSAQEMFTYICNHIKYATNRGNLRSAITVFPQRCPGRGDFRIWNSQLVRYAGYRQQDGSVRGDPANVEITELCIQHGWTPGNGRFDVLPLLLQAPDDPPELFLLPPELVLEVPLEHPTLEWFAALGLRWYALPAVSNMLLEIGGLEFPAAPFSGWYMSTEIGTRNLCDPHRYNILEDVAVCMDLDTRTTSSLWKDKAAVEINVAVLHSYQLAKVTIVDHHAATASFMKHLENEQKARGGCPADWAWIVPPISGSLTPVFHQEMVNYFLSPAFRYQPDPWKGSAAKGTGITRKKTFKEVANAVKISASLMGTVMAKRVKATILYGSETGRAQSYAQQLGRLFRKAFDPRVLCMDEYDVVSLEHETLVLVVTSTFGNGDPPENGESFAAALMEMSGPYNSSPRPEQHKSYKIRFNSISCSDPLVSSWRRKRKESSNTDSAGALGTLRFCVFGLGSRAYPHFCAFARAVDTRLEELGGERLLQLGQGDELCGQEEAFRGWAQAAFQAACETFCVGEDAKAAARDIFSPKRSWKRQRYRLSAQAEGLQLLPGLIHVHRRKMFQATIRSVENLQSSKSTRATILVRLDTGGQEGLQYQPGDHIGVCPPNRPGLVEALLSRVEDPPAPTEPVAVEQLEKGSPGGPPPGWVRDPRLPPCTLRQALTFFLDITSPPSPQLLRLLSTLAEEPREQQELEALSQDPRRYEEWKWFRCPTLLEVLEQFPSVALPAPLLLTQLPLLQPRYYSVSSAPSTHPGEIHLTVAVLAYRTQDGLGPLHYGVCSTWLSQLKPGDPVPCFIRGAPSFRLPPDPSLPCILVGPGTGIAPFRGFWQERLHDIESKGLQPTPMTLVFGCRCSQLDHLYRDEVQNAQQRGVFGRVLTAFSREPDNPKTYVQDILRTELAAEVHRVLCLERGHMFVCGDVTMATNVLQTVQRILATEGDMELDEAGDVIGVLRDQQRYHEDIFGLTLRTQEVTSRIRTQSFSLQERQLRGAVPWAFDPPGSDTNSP
In short: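 Human eNOS expressed in Pichia pastoris. Incubated 20 min at 37 °C in triethanolamine pH 7.5 with 0.5 mM Ca2+, CaM, H4B 10 µM, FAD/FMN 5 µM, NADPH 0.5 mM, L-arginine 1 mM and compound at 100 µM final. Nitrite read by Griess (543 nm) after LDH/pyruvate NADPH removal; % of 1% DMSO control from 5 experiments.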

[3] = target: T2, Nitric oxide synthase, inducible (Mus musculus) (UniProt P29477); experiment: Inhibition of mouse recombinant iNOS expressed in Escherichia coli assessed as NADPH consumption at 100 uM after 2 mins by spectrophotometry
T2 sequence (whole entry): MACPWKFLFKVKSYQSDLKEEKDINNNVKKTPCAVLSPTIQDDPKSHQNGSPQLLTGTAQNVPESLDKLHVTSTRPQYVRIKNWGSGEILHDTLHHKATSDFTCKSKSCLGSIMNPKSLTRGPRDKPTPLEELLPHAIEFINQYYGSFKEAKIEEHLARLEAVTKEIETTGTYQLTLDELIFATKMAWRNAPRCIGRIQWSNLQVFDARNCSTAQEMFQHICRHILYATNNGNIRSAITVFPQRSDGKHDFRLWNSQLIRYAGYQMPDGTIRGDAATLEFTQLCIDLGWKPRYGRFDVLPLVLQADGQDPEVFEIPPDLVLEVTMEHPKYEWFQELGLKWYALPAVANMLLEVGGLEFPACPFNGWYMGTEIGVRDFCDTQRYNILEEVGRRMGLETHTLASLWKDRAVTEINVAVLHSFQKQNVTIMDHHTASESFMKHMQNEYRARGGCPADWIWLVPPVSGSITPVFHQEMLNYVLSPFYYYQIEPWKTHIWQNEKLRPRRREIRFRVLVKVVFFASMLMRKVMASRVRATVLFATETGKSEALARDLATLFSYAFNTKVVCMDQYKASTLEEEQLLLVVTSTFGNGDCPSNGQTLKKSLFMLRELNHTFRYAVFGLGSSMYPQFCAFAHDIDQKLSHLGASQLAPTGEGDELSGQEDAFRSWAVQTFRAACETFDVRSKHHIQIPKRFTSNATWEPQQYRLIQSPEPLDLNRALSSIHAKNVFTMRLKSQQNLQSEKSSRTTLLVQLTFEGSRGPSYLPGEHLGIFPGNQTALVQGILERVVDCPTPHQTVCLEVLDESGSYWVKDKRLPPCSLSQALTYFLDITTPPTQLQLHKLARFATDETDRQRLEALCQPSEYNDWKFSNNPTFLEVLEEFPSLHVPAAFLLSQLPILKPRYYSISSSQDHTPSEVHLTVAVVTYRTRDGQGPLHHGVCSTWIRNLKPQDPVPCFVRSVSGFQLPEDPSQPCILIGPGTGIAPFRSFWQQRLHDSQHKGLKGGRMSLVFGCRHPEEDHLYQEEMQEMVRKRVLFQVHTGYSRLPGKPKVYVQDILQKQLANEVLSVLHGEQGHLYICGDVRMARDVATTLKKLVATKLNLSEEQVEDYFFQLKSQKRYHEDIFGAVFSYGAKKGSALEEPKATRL
In short: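 Murine iNOS from E. coli (15–50 nM final) in 50 mM Hepes pH 7.4 with 5 mM DTT, 100 µM CaCl2, 200 µM NADPH, 10 µM H4B, 100 µM L-arginine and 100 µM compound. Cofactors and compound preincubated 2 min at 37 °C, enzyme added, and A340 followed for 3 min (ε 6.2 mM-1 cm-1). Given as % of 1% DMSO control NADPH oxidase rate.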

[4] = test system: RAW264.7; experiment: Cytotoxicity against mouse RAW264.7 cells at 100 uM; assay type: cell-based; conditions: raw264.7, 100 µM

Chain of Nitric oxide synthase, inducible (Homo sapiens) (P35228 whole entry): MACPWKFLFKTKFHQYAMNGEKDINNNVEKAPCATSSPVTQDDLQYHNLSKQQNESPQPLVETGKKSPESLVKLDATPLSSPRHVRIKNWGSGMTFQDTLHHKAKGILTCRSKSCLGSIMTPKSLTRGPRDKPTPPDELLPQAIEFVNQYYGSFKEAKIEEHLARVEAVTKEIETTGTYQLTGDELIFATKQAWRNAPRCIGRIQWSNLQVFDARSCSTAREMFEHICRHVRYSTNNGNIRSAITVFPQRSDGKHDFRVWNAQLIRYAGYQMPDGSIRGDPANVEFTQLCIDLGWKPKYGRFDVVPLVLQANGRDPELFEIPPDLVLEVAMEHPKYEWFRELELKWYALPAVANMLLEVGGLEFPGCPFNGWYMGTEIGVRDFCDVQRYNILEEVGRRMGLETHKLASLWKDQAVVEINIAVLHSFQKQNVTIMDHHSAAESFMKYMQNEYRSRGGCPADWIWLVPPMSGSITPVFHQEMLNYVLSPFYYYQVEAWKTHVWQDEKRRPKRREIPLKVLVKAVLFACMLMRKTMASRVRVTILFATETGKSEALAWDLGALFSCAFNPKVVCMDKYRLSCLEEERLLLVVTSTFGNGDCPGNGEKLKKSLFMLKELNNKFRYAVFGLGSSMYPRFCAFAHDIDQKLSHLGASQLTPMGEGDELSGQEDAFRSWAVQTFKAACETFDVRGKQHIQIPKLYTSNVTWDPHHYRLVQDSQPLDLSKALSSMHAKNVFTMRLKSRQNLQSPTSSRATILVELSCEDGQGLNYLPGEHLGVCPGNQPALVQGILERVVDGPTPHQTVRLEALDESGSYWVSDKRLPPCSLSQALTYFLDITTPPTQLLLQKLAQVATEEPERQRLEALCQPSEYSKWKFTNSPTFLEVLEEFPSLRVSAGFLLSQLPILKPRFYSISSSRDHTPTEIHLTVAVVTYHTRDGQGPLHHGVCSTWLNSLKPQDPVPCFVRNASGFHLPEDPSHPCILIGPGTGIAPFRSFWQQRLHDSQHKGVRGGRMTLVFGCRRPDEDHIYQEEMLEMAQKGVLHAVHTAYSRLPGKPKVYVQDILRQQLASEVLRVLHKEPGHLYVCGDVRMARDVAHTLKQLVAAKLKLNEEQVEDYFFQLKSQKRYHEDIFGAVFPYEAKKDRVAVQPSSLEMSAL

SMILES	Activity [1]	Activity [2]	Remaining NADPH oxidation rate (% of DMSO control) [3]	Activity [4]
CC1=CC2=NCC(C(=O)c3ccc(-c4ccc(Br)cc4)cc3)CN2C(C)=C1 (stereo unspecified)	89%	15%	72%	–
CC1=CC2=NCC(C(=O)c3ccc4ccccc4c3)CN2C=C1 (stereo unspecified)	47%	60%	–	–
COc1ccc(-c2ccc(C(=O)C3CN=C4C=C(C)C=CN4C3)cc2)cc1.Cl (stereo unspecified)	49%	57%	40%	Non-toxic
COc1ccc(C(=O)C2CN=C3C=CC=C(C)N3C2)cc1OC.[O-][Cl+3]([O-])([O-])O (stereo unspecified)	–	–	92%	Non-toxic
N=C(NCCC[C@H](N)C(=O)O)N[N+](=O)[O-]	48%	25%	–	–
CC1=CC2=NCC(C(=O)c3ccc(F)cc3)CN2C=C1 (stereo unspecified)	78%	77%	–	–
CC1=CC2=NCC(C(=O)c3ccc(-c4ccc(Br)cc4)cc3)CN2C=C1.[O-][Cl+3]([O-])([O-])O (stereo unspecified)	120%	17%	64%	Non-toxic
CC1=CC2=NCC(C(=O)c3ccc4cc(C)ccc4c3)CN2C(C)=C1.[O-][Cl+3]([O-])([O-])O (stereo unspecified)	83%	86%	72%	Non-toxic
O=C(c1ccc2ccccc2c1)C1CN=C2C=CC=CN2C1 (stereo unspecified)	93%	60%	–	–
COc1ccc2cc(C(=O)C3CN=C4C=C(C)C=CN4C3)ccc2c1 (stereo unspecified)	88%	98%	–	–
CCCNC(=N)NCCC[C@H](N)C(=O)O	95%	96%	–	–
CC1=CC2=NCC(C(=O)c3ccc(-c4ccccc4)cc3)CN2C=C1 (stereo unspecified)	17%	8%	–	–
COc1ccc(C(=O)C2CN=C3C=C(C)C=CN3C2)cc1F.[O-][Cl+3]([O-])([O-])O (stereo unspecified)	102%	84%	73%	Non-toxic
CC1=CC2=NCC(C(=O)c3ccc(Br)cc3)CN2C=C1 (stereo unspecified)	69%	73%	–	–
CC1=CC2=NCC(C(=O)c3ccccc3)CN2C=C1 (stereo unspecified)	63%	72%	–	–
O=C(c1ccc(Br)cc1)C1CN=C2C=CC=CN2C1 (stereo unspecified)	110%	85%	–	–
CC1=CC2=NCC(C(=O)c3ccc(-c4ccc(C#N)cc4)cc3)CN2C=C1.Cl (stereo unspecified)	55%	55%	40%	Non-toxic
CC1=CC=CC2=NCC(C(=O)c3ccc(Br)cc3)CN12 (stereo unspecified)	93%	86%	–	–
CC1=CC2=NCC(C(=O)c3ccc(OCc4ccc(Br)cc4)cc3)CN2C=C1.Cl (stereo unspecified)	83%	16%	100%	Non-toxic
CC1=CC=CC2=NCC(C(=O)c3ccc(C)cc3)CN12.[O-][Cl+3]([O-])([O-])O (stereo unspecified)	–	–	94%	Non-toxic
O=C(c1ccc(Cl)c(Cl)c1)C1CN=C2C=CC=CN2C1.[O-][Cl+3]([O-])([O-])O (stereo unspecified)	105%	89%	100%	Non-toxic
CCSC(=N)N	6%	37%	–	–
CC1=CC2=NCC(C(=O)c3ccc4cc(C)ccc4c3)CN2C=C1.[O-][Cl+3]([O-])([O-])O (stereo unspecified)	103%	11%	70%	Non-toxic
CC(=N)NCc1cccc(CN)c1	5%	105%	–	–
CC1=CC2=NCC(C(=O)c3ccc(OCc4ccc(C#N)cc4)cc3)CN2C=C1.[O-][Cl+3]([O-])([O-])O (stereo unspecified)	105%	78%	77%	Non-toxic
CC1=CC=CC2=NCC(C(=O)c3ccc(F)cc3)CN12.[O-][Cl+3]([O-])([O-])O (stereo unspecified)	88%	77%	87%	Non-toxic
CC1=CC2=NCC(C(=O)c3ccc(Cl)cc3)CN2C=C1 (stereo unspecified)	50%	7%	–	–
CC1=CC2=NCC(C(=O)c3ccc(OCc4ccc(Cl)cc4)cc3)CN2C=C1.[O-][Cl+3]([O-])([O-])O (stereo unspecified)	94%	8%	64%	Non-toxic
CC1=CC=CC2=NCC(C(=O)c3ccc4ccccc4c3)CN12 (stereo unspecified)	89%	75%	–	–
